The source made the active and inactive calls. The calls are words filed in the database; no cut-off is given here.
Columns and labels:
[1] = Toxicity in human NCI-H292 cells xenografted CD-1 mouse assessed as weight loss at 120 mg/kg, po administered 3 times per week for 2 weeks starting 2 hrs post-erlotinib treatment and measured during compound dosing; format: organism-based; details: in vivo, 336 h
How it was run: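 NCI-H292 cells in 50% Matrigel/PBS injected s.c. into flank of female CD1-nude mice; dosing began after 2 wk at mean tumour 0.2 cm³, n = 5/group. […] Body weight and signs monitored; treatment ended day 16.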

NCI-H460 [2] = experiment: Synergistic antiproliferative activity against human NCI-H460 cells assessed as combination index at ED50 measured after 72 hrs in presence of erlotinib by celltiter-glo assay; format: functional
HCC827 = experiment: Synergistic antiproliferative activity against human HCC827 cells assessed as combination index at ED75 measured after 72 hrs in presence of erlotinib by celltiter-glo assay; format: functional
How it was run: (§1)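 Cells grown in RPMI 1640 with 10% heat-inactivated FBS at 37°C, 5% CO₂. Seeded at 2 to 3 × 10³ per well; drugs added 24 h later. […] Viability read as cellular ATP by CellTiter-Glo. CI calculated by Chou–Talalay from median-effect plots at ED50, ED75 and ED90.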

NCI-H1299 = experiment: Synergistic antiproliferative activity against human NCI-H1299 cells assessed as combination index at ED75 measured after 72 hrs in presence of erlotinib by celltiter-glo assay; format: functional
NCI-N87 [3] = experiment: Synergistic antiproliferative activity against human NCI-N87 cells assessed as combination index at ED75 measured after 72 hrs in presence of lapatinib by celltiter-glo assay; format: functional
[4] = In vivo inhibition of ERK phosphorylation at T202/Y204 residues in human NCI-H292 cells xenografted mouse at 120 mg/kg, po administered as single dose 2 hrs post-erlotinib treatment measured after 12 hrs by Western blot analysis relative to control; format: functional
HCC70 [5] = experiment: Synergistic antiproliferative activity against human HCC70 cells assessed as combination index at ED50 treated 24 hrs prior to lapatinib and measured after 72 hrs by celltiter-glo assay; format: functional; details: time 96 hrs
NCI-N87 [6] = experiment: Synergistic antiproliferative activity against human NCI-N87 cells assessed as combination index at ED50 treated 24 hrs prior to lapatinib and measured after 72 hrs by celltiter-glo assay; format: functional; details: time 96 hrs
NCI-N87 [7] = experiment: Synergistic antiproliferative activity against human NCI-N87 cells assessed as combination index at ED50 measured after 96 hrs in presence of lapatinib by celltiter-glo assay; format: functional
MDA-MB-468 = experiment: Synergistic antiproliferative activity against human MDA-MB-468 cells assessed as combination index at ED75 treated 24 hrs prior to lapatinib and measured after 72 hrs by celltiter-glo assay; format: functional; details: time 96 hrs
SK-OV-3 [8] = experiment: Synergistic antiproliferative activity against lapatinib pretreated human SK-OV-3 cells assessed as combination index at ED75 measured after 72 hrs by celltiter-glo assay; format: functional
SK-OV-3 [9] = experiment: Synergistic antiproliferative activity against lapatinib pretreated human SK-OV-3 cells assessed as combination index at ED90 measured after 72 hrs by celltiter-glo assay; format: functional
[10] = target: RAC-alpha serine/threonine-protein kinase (Homo sapiens) (UniProt P31749); experiment: Inhibition of AKT phosphorylation at S473 residue in human HCC70 cells at 1 umol/L measured after 3 to 24 hrs by Western blot analysis; format: cell-based; details: dose 1.0 µmol/L, time 3-24 hrs
RAC-alpha serine/threonine-protein kinase (Homo sapiens), sequence (P31749 whole entry): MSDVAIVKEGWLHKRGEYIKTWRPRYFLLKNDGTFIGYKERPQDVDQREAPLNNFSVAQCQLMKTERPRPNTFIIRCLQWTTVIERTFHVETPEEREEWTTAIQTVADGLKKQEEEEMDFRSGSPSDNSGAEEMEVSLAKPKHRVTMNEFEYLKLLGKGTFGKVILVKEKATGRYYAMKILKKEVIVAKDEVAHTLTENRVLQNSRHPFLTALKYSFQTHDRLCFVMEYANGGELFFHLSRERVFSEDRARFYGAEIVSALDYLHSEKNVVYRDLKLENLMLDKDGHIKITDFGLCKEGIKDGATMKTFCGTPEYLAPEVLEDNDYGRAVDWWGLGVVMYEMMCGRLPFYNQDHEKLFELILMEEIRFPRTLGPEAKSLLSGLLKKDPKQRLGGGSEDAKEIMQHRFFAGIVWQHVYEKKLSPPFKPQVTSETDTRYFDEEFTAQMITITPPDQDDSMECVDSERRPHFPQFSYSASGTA
How it was run: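 HCC70 cells at ~70% confluence were exposed to 10 µmol/L lapatinib, 1 µmol/L MK-2206, or both, for 0, 3, 6, 12 or 24 h. Lysates were prepared in Triton X-100/Tris buffer (pH 7.5) with protease and phosphatase inhibitors. Immunoblots after SDS-PAGE and nitrocellulose transfer were probed for pAkt and pS6.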

BT-474 [11] = experiment: Synergistic antiproliferative activity against human BT-474 cells assessed as combination index at ED50 measured after 72 hrs in presence of docetaxel by celltiter-glo assay; format: functional; how it was run: as §1
BT-474 [12] = experiment: Synergistic antiproliferative activity against human BT-474 cells assessed as combination index at ED75 measured after 72 hrs in presence of docetaxel by celltiter-glo assay; format: functional; how it was run: as §1
HCC70 [13] = experiment: Synergistic antiproliferative activity against human HCC70 cells assessed as combination index at ED50 measured after 72 hrs in presence of docetaxel by celltiter-glo assay; format: functional; how it was run: as §1
BT-20 = experiment: Synergistic antiproliferative activity against human BT-20 cells assessed as combination index at ED75 measured after 72 hrs in presence of docetaxel by celltiter-glo assay; format: functional; how it was run: as §1
HCC70 [14] = experiment: Synergistic antiproliferative activity against human HCC70 cells assessed as combination index at ED75 measured after 72 hrs in presence of docetaxel by celltiter-glo assay; format: functional; how it was run: as §1
A2780 [15] = experiment: Synergistic antiproliferative activity against human A2780 cells assessed as combination index at ED75 measured after 72 hrs in presence of carboplatin by celltiter-glo assay; format: functional
How it was run: (§2)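 Cells were seeded at 2–3 × 10³ per well in RPMI 1640 with 10% FBS. At 24 h, MK-2206 and the partner drug were added simultaneously at constant concentration ratios spanning each agent's IC₅₀, for 72 h. Growth was read as cellular ATP by CellTiter-Glo. CI was taken from median-effect plots of each agent alone and in combination (Chou–Talalay), at ED₅₀, ED₇₅ and ED₉₀.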

A2780 [16] = experiment: Synergistic antiproliferative activity against human A2780 cells assessed as combination index at ED90 measured after 72 hrs in presence of gemcitabine by celltiter-glo assay; format: functional; how it was run: as §2
A2780 [17] = experiment: Induction of apoptosis in human A2780 cells assessed as increase in caspase-3/7 activity measured after 48 hrs in presence of carboplatin by caspase-glo 3/7 assay; format: functional, cell-based; details: dose 0.0625-1 µM
NCI-H460 [18] = experiment: Antitumor activity against human NCI-H460 cells xenografted in CD1 nude mouse assessed as reduction in tumor volume at 120 mg/kg, po administered 3 times per week for 2 weeks in presence of carboplatin by caliper method; format: functional, organism-based
How it was run: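 NCI-H460 cells were injected s.c. in Matrigel/PBS into CD1-nude mice (female in the carboplatin study). Mice were randomized at 0.2 cm³, n = 5. Carboplatin was given at 50 mg/kg or gemcitabine at 100 mg/kg, i.v. in saline, on days 0 and 7. MK-2206 (30% Captisol) was given at 120 mg/kg po on days 0, 2, 4, 7, 9, 11. Tumors measured by caliper twice weekly.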

NCI-H661 [19] = experiment: Synergistic antiproliferative activity against human NCI-H661 cells assessed as combination index at ED25 to ED90 measured after 72 hrs in presence of gemcitabine by celltiter-glo assay; format: functional
NCI-H1703 = experiment: Synergistic antiproliferative activity against human NCI-H1703 cells assessed as combination index at ED25 to ED90 measured after 72 hrs in presence of gemcitabine by celltiter-glo assay; format: functional
NCI-H661 [20] = experiment: Induction of apoptosis in human NCI-H661 cells assessed as fold induction of capsase-3/7 activity measured after 24 to 48 hrs in presence of carboplatin by caspase-glo 3/7 assay; format: functional; details: time 24-48 hrs
UMC-11 = experiment: Induction of apoptosis in human UMC-11 cells assessed as fold induction of capsase-3/7 activity measured after 24 to 48 hrs in presence of gemcitabine by caspase-glo 3/7 assay; format: functional; details: time 24-48 hrs

With `Cl.NC1(c2ccc(-c3nc4ccn5c(=O)[nH]nc5c4cc3-c3ccccc3)cc2)CCC1` the Activity [1] was “Toxic”, the CI50 (NCI-H460 [2]) was 0.34 and the CI75 (HCC827) was 0.18. The CI75 (NCI-H1299) was 0.31, the CI75 (NCI-N87 [3]) was 0.55 and the inhibition in vivo at 120 mg/kg [4] was 53.5%. For the same molecule, the CI50 (HCC70 [5]) was 0.18, the CI50 (NCI-N87 [6]) was 0.18 and the CI50 (NCI-N87 [7]) was 0.18. For the same molecule, the CI75 (MDA-MB-468) was 0.18, the CI75 (SK-OV-3 [8]) was 0.18 and the CI90 (SK-OV-3 [9]) was 0.18. The inhibition [10] was “Active”, the CI50 (BT-474 [11]) was 1 and the CI75 (BT-474 [12]) was 0.8. The CI50 (HCC70 [13]) was 0.9, the CI75 (BT-20) was 0.7 and the CI75 (HCC70 [14]) was 0.7. The CI75 (A2780 [15]) was 0.43, the CI90 (A2780 [16]) was 0.39 and the Activity (A2780 [17]) was “Dose-Dependent Effect”. For the same molecule, the Activity (NCI-H460 [18]) was “Active”, the CI (NCI-H661 [19]) was 0.53 and the CI (NCI-H1703) was 0.43. The “fold change (FC)” value (NCI-H661 [20]) was 2 and the “fold change (FC)” value (UMC-11) was 1.2.

Reference: ChEMBL document CHEMBL5705892, “MK-2206, an allosteric Akt inhibitor, enhances antitumor efficacy by standard chemotherapeutic agents or molecular targeted drugs in vitro and in vivo” (Mol Cancer Ther, 2010)
